Results as given in ChEMBL document CHEMBL2346557 (Bioorg Med Chem, 2013).
≈ marks a conversion by molar mass, not a printed value.

Assays:
[1] = Solubility of the compound; type: physicochemical
[2] = Tmax in beagle dog at 30 mg/kg, po; type: ADME, organism-based, Canis lupus familiaris; parameters: dose 30 mg/kg, route oral; details: in vivo
Procedure, shortened: (§1)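 Beagles (n = 3) were given an oral emulsion in 30% Labrafil. Blood was collected at 0, 5, 15 and 30 min and at 1, 2, 4, 8 and 24 h. Bioavailability was derived relative to IV dosing.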

Mus musculus [3] = assay: Total unbound Cmax in CD1 mouse at 10 mg/kg, iv; type: ADME, organism-based; parameters: dose 10 mg/kg, route intravenous; details: in vivo
[4] = Volume of distribution at steady state in CD1 mouse at 10 mg/kg, iv; type: ADME, organism-based; parameters: dose 10 mg/kg, route intravenous; details: in vivo, read-out: Vdss
Procedure, shortened: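 CD1 mice (n = 3 per compound) given 10 mg/kg as a single tail-vein injection in a pH 7.0 solution of 10% ethanol plus PEG400 (some compounds also with 10% DMSO). Blood was sampled at 0, 5, 15 and 30 min and 1, 2, 4, 8 and 24 h. Parameters were derived from the plasma concentration–time profiles.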

Canis familiaris [5] = assay: Total unbound AUC (0 to infinity) in beagle dog at 10 mg/kg, iv; type: ADME, organism-based, Canis lupus familiaris; parameters: dose 10 mg/kg, route intravenous; details: in vivo
Mus musculus [6] = assay: Oral bioavailability in CD1 mouse at 50 mg/kg; type: ADME, organism-based; details: in vivo
Procedure, shortened: (§2)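 CD1 mice (n = 3 per compound) were dosed orally at 50 mg/kg as an aqueous emulsion in 30% Labrafil. Blood was drawn at 0, 5, 15 and 30 min and 1, 2, 4, 8 and 24 h. Bioavailability and other parameters were calculated from the plasma profiles and compared against the intravenous arm.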

[7] = Metabolic stability in human liver microsomes assessed as compound remaining at 2 uM measured at 1 hr; type: ADME, Microsome; details: read-out: Stability
Procedure, shortened: (§3)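 Liver microsomes (human, or male monkey, dog, rat or mouse) at 0.5 mg/mL final with 2 µM compound, 5 mM MgCl2 and 5 mM PBS. The reaction was started with 1 mM NADPH and run at 37 °C. Verapamil was the positive control; water replaced NADPH in the negative control. Read-out was percent parent remaining at 1 h.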

Cytochrome P450 3A4 = Cytochrome P450 3A4 (Homo sapiens, UniProt P08684); assay: Induction of CYP3A4 in human hepatocytes; type: ADME, cell-based, Hepatocyte
Procedure, shortened: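 Cryopreserved hepatocytes from 3 human donors were cultured on collagen for 3 days, then dosed daily in fresh medium with 1, 10 or 100 μM compound, vehicle, or rifampin as positive control. CYP3A4 activity was read 24 h after the last dose using testosterone as probe substrate, analysed by LC/MS/MS. Induction is expressed as % of positive control; >40% in any donor counts as a potential inducer.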

[8] = Tmax in CD1 mouse at 50 mg/kg, po; type: ADME, organism-based; parameters: dose 50 mg/kg, route oral; details: in vivo; procedure, shortened: as §2
Rattus norvegicus [9] = assay: Total unbound Cmax in Sprague-Dawley rat at 50 mg/kg, po; type: ADME, organism-based; parameters: dose 50 mg/kg, route oral; details: in vivo
Procedure, shortened: (§4)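 Sprague–Dawley rats (n = 3) were dosed orally with an emulsion in 30% Labrafil. Blood was sampled from 0 to 24 h (0, 5, 15, 30 min; 1, 2, 4, 8, 24 h). Bioavailability was derived against the IV arm.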

[10] = Clearance in Sprague-Dawley rat at 10 mg/kg, iv; type: ADME, organism-based; parameters: dose 10 mg/kg, route intravenous; details: in vivo
[11] = Metabolic stability in monkey liver microsomes assessed as compound remaining at 2 uM measured at 1 hr; type: ADME, Macaca mulatta, Microsome; details: rhesus monkey, read-out: Stability; procedure, shortened: as §3
[12] = molecular target: Voltage-gated inwardly rectifying potassium channel KCNH2 (Homo sapiens, UniProt Q12809); assay: Inhibition of human ERG
[13] = molecular target: T1, Glucocorticoid receptor (Mus musculus) (UniProt P06537); assay: Induction of glucocorticoid receptor nuclear translocation in mouse C2C12 cells at 1 x 10^-5 to 1.69 x 10^-10 M by chemiluminescence assay relative to control; type: cell-based
T1 sequence (whole entry): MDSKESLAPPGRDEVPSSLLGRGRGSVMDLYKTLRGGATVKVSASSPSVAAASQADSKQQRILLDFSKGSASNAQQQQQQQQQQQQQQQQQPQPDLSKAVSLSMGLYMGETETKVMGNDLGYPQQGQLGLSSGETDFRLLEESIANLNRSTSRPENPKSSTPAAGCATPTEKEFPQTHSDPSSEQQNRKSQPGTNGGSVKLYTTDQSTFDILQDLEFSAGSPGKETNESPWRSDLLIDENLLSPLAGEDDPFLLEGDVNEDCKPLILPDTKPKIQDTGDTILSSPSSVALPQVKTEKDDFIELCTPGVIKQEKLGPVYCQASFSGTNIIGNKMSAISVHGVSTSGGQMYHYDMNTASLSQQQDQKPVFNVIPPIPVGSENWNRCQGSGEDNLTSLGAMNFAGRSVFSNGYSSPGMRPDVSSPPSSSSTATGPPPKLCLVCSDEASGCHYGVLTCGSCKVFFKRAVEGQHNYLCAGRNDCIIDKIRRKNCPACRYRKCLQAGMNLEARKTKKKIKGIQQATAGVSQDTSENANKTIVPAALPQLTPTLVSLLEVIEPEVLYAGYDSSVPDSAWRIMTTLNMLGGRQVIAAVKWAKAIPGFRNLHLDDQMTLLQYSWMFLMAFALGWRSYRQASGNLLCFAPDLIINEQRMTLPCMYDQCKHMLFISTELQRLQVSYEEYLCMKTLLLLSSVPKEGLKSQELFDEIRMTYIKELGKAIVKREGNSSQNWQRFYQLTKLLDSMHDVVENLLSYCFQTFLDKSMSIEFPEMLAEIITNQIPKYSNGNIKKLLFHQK
Procedure, shortened: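 GR nuclear translocation measured by DiscoveRx in PathHunter cells using enzyme-fragment complementation. ProLink-tagged GR recruits a nuclear steroid receptor co-activator peptide fused to the enzyme acceptor, giving a chemiluminescent signal.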

[14] = Terminal half life in beagle dog at 10 mg/kg, iv; type: ADME, organism-based, Canis lupus familiaris; parameters: dose 10 mg/kg, route intravenous; details: in vivo, read-out: beta t1/2 (converted)
Caco-2 = assay: Apparent permeability from apical to basolateral side of human Caco2 cells; type: ADME, cell-based
Procedure, shortened: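 Caco-2 monolayer permeability measured in the apical-to-basolateral direction and reported as Papp (10−6 cm/s); the efflux ratio was also determined.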

Mus musculus [15] = assay: Total unbound Cmax in CD1 mouse at 50 mg/kg, po; type: ADME, organism-based; parameters: dose 50 mg/kg, route oral; details: in vivo
Rattus norvegicus [16] = assay: Oral bioavailability in Sprague-Dawley rat at 50 mg/kg; type: ADME, organism-based; details: in vivo; procedure, shortened: as §4
Canis familiaris [17] = assay: Total unbound Cmax in beagle dog at 30 mg/kg, po; type: ADME, organism-based, Canis lupus familiaris; parameters: dose 30 mg/kg, route oral; details: in vivo; procedure, shortened: as §1
[18] = Metabolic stability in dog liver microsomes assessed as compound remaining at 2 uM measured at 1 hr; type: ADME, Canis lupus familiaris, Microsome; details: read-out: Stability; procedure, shortened: as §3

Sequence of Cytochrome P450 3A4 (P08684 whole entry): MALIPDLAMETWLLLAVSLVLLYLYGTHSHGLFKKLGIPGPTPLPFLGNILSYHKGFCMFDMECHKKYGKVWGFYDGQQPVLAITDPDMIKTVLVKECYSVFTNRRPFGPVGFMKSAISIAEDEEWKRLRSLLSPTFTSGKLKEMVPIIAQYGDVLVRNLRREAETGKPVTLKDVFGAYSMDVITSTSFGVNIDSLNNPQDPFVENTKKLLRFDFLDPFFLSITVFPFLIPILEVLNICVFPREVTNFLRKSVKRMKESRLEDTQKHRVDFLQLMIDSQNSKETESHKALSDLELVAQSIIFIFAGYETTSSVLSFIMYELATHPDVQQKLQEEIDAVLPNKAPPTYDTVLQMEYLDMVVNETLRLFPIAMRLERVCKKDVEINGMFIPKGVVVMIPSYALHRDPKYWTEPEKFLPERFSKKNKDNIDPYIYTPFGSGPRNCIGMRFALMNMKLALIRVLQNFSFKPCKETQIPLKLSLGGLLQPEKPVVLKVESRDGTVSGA
Sequence of Voltage-gated inwardly rectifying potassium channel KCNH2 (Q12809 whole entry): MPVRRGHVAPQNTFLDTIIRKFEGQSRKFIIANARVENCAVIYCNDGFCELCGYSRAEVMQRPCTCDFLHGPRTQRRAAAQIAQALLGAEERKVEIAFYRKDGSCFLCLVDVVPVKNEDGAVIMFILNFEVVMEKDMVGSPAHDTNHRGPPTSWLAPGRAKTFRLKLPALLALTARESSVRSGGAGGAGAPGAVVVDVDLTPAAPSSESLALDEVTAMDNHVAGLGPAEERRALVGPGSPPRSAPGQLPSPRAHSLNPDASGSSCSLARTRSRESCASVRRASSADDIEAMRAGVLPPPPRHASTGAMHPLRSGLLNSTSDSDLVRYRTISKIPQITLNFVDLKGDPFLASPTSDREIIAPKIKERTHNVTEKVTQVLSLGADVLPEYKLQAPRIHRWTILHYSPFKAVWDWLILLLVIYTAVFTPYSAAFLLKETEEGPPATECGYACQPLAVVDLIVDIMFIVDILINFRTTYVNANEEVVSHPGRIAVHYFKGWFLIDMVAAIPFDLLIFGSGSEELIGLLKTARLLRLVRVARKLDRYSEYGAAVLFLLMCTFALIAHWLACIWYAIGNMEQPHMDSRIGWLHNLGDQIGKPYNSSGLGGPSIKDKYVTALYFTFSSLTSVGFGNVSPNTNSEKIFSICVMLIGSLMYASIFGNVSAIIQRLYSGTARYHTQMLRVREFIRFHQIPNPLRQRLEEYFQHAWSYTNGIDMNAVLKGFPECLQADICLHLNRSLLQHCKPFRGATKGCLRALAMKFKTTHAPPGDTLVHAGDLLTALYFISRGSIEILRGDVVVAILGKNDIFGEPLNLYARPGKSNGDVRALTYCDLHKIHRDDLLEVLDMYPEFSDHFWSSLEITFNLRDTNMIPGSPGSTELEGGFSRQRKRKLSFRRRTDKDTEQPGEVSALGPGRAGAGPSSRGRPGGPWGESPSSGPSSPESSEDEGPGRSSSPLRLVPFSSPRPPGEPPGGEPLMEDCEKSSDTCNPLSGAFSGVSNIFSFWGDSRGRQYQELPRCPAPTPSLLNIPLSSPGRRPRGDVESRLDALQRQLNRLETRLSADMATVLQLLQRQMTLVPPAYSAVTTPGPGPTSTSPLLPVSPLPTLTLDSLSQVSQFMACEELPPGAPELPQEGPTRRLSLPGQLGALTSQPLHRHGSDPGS

C[C@@H]1C[C@H]2[C@@H]3CCC4=CC(=O)C=C[C@]4(C)C3=CC[C@]2(C)[C@@]1(O)C(=O)CO [VAMOROLONE]
solubility [1]: 187 µM (≈ 66.7 µg/mL) | Tmax [2]: 6 h | fCmax (Mus musculus [3]): 11167 ng/mL | Vd [4]: 0.757 L/kg | fAUC (Canis familiaris [5]): 6.791 µg·h/mL | F (Mus musculus [6]): 74.5% | remaining at 1 h, 2 µM [7]: 82% | Activity (Cytochrome P450 3A4): 24% | Tmax [8]: 2 h | fCmax (Rattus norvegicus [9]): 2543 ng/mL | clearance [10]: 1.21 L/h/kg | remaining at 1 h, 2 µM [11]: 100% | IC50 [12]: 20 µM | Activity [13]: 80.4% | half-life [14]: 5.42 h | Papp (Caco-2): 112 nm/s | fCmax (Mus musculus [15]): 6787 ng/mL | F (Rattus norvegicus [16]): 47.8% | fCmax (Canis familiaris [17]): 814 ng/mL | remaining at 1 h, 2 µM [18]: 92.5%
